ChEMBL document CHEMBL1155746, “Isolation of new protein phosphatase inhibitors from two cyanobacteria species, Planktothrix spp” (J Nat Prod, 2001)
Active and inactive are the calls of the source. The calls are words filed in the database; no cut-off is given here. *1 amine or outer side, *2 acyl side, *3 side chain or, on linkers, in order; H or OH if unused. Where a SMILES comes first, the peptide text is derived from it. Bridges are numbered along the chain shown (N, C = ends). [ ]: non-standard residue; d: D form. hTyr = N[C@@H](CCc1ccc(O)cc1)C(=O)O; aIle = CC[C@@H](C)[C@H](N)C(=O)O; NMeA = CN[C@@H](C)C(=O)O; CO = O=C([*:1])[*:2]

How the values were obtained:
Oryctolagus cuniculus = organism: Oryctolagus cuniculus; assay: Inhibition of rabbit skeletal muscle PP1 at 100 ug/mL by liquid scintillation counter
Summary of the method: (§1)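 Enzyme at 0.05 unit/50 µL was incubated with 32P-labelled myelin basic protein, which had been phosphorylated using cAMP-dependent kinase catalytic subunit and γ-[32P]ATP. Reactions ran at 30 °C for 10 min in duplicate and were stopped with 20% trichloroacetic acid on ice. Released 32Pi in the supernatant was counted by liquid scintillation. The control received MeOH.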

Homo sapiens = organism: Homo sapiens; assay: Inhibition of human red blood cells PP2A at 100 ug/mL by liquid scintillation counter; summary of the method: as §1
[1] = Inhibition of PTP-S2 expressed in Escherichia coli JM109 at 100 ug/mL
[2] = biological target: Dual specificity protein phosphatase 3 (Homo sapiens) (UniProt P51452); assay: Inhibition of human dual specificity protein phosphatase VHR expressed in Escherichia coli JM109 at 100 ug/mL
Sequence of Dual specificity protein phosphatase 3 (Homo sapiens) (P51452 whole entry, looked up): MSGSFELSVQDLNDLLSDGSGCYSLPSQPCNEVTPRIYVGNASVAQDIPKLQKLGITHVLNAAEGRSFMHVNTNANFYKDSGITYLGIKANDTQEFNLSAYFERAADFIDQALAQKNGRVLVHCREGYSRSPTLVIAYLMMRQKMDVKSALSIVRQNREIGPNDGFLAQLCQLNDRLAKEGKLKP

[3] = biological target: T1, M-phase inducer phosphatase 2 (Homo sapiens) (UniProt P30305); assay: Inhibition of human dual specificity protein phosphatase Cdc25B expressed in Escherichia coli BL21 (DE3) at 100 ug/mL
T1 sequence (whole entry): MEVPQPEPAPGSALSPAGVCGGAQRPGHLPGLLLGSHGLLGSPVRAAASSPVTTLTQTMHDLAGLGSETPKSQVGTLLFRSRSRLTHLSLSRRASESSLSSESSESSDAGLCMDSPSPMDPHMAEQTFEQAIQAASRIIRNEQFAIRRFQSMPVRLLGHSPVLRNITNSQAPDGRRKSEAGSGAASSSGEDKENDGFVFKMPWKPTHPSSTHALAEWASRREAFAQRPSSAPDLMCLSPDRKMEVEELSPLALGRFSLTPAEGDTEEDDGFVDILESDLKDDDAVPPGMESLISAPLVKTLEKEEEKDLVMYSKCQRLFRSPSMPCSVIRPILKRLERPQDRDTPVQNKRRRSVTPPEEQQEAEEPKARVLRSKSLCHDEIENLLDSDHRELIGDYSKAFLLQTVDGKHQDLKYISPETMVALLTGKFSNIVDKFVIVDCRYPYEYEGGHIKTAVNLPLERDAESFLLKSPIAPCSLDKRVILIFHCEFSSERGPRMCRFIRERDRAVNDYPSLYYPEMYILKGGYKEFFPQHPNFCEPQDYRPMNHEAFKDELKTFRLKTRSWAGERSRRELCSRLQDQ
Summary of the method: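 The catalytic subunit was expressed from pET21b and purified. Substrate was 200 µM 3-O-methylfluorescein phosphate in 100 mM Tris-HCl, 40 mM NaCl, 1 mM dithiothreitol, 20% glycerol, pH 8.2, at 37 °C for 20 min. Reactions were stopped with 6 M guanidine-HCl/1 M MES, pH 5.5, and the absorbance increase at 477 nm was read. The control received MeOH.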

[4] = Inhibition of rabbit skeletal muscle PP1; design: species or system Oryctolagus cuniculus; summary of the method: as §1
[5] = Inhibition of human red blood cell PP2A; summary of the method: as §1

Row | inhibition (Oryctolagus cuniculus) [%] | inhibition (Homo sapiens) [%] | Activity [1] | Activity [2] | Activity [3] | IC50 [4] [µM] | IC50 [5] [µM] | SMILES
1 | 43.3 | 62.8 | inactive | inactive | inactive | – | – | CSCC[C@@H]1NC(=O)[C@H](NC(=O)N[C@@H](CCCNC(=N)N)C(=O)O)CCCCNC(=O)[C@H](Cc2ccccc2)NC(=O)[C@H](C)N(C)C(=O)[C@H](CCc2ccc(O)cc2)NC1=O ({Arg-CO}-[dK]M[hTyr][NMeA]F; lactam 1-C)
2 | 11.2 | 9.6 | inactive | inactive | inactive | – | – | CC[C@@H](C)[C@@H]1NC(=O)[C@H](NC(=O)N[C@@H](Cc2ccc(O)cc2)C(=O)O)CCCCNC(=O)[C@H](Cc2ccccc2)NC(=O)[C@H](C)N(C)C(=O)[C@H](CCc2ccc(O)cc2)NC1=O ({Tyr-CO}-[dK][aIle][hTyr][NMeA]F; lactam 1-C)
3 | 38.1 | 41.5 | inactive | inactive | inactive | – | – | CC[C@H](C)[C@@H]1NC(=O)[C@H](NC(=O)N[C@@H](CCCNC(=N)N)C(=O)O)CCCCNC(=O)[C@H](Cc2ccccc2)NC(=O)[C@H](C)N(C)C(=O)[C@H](CCc2ccc(O)cc2)NC1=O ({Arg-CO}-[dK]I[hTyr][NMeA]F; lactam 1-C)
4 | 97.3 | 98.4 | inactive | inactive | inactive | 0.9 | 1.33 | CC[C@H](C)[C@@H]1NC(=O)[C@H](NC(=O)N[C@@H](CCCNC(=N)N)C(=O)O)CCCCNC(=O)[C@H](Cc2ccccc2)NC(=O)[C@H](CCc2ccc(O)cc2)N(C)C(=O)[C@H](CCc2ccc(O)cc2)NC1=O [OSCILLAMIDE C]
